Data reported in ChEMBL document CHEMBL1212828, “Synthesis and biological evaluation of novel pyrazole compounds” (Bioorg Med Chem, 2010).
The source made the active and inactive calls. The calls are words filed in the database; no cut-off is given here.

Tests used:
THP-1 [1] = assay: Cytotoxicity against human THP1 cells assessed as reduction in cell viability; format: cell-based
Procedure, shortened: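 THP-1 cells in DMEM-F12 with 5% FBS, 24-well plates, pretreated 15 min with compound or DMSO vehicle, then stimulated with LPS 0.5 µg/mL plus IFN-γ 150 U/mL for 24 h. Death read as supernatant LDH (iodonitrotetrazolium formazan, 490 nm, fraction of Triton X-100 lysate); survival by MTT; MCP-1 by ELISA. Concentration effects by randomized block ANOVA; 8–11 independent experiments.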

Rattus norvegicus [2] = assay: Antiinflammatory activity in po dosed Wistar albino rat assessed as inhibition of formalin-induced paw edema after 3 hrs relative to control; format: functional
THP-1 [3] = assay: Neuroprotective activity against LPS and IFN-gamma-stimulated neurotoxin production in human THP1 cell assessed as inhibition of THP1 cell secretion-induced toxicity to human SH-SY5Y cells after 72 hrs by MTT assay; format: functional, cell-based; settings: for IC50: THP-1, 72 h
Procedure, shortened: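 THP-1 cells pretreated 15 min with compound, then stimulated with LPS (0.5 µg/mL) plus IFN-γ (150 U/mL) for 24 h. Cell-free supernatant transferred to SH-SY5Y cells plated 24 h earlier (2 × 10^5 cells/mL). After 72 h, SH-SY5Y viability read by MTT (0.5 mg/mL, 1 h, 37 °C, OD570) or by LDH release (OD490, relative to Triton X-100 lysis). IC50 estimated.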

Rattus norvegicus [4] = assay: Antiinflammatory activity in Wistar albino rat sub-acute inflammatory model assessed as inhibition of formalin-induced paw edema at 20 mg/kg, po administered 1 hr prior to formalin challenge measured on day 1 relative to control; format: functional
Procedure, shortened: (§1)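 Male Wistar rats, 180–200 g, five per group, dosed orally 20 mg/kg daily for 7 consecutive days. Formalin (2%, 0.1 mL) injected subplantar into left hind paw under light ether 1 h after dosing, repeated on day 3. Paw volume measured plethysmographically on days 1 and 8; inhibition expressed relative to untreated controls.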

Rattus norvegicus [5] = assay: Antiinflammatory activity in Wistar albino rat assessed as inhibition of turpentine oil-induced granuloma at 20 mg/kg, po qd for 7 days post turpentine oil challenge measured on day 8; format: functional
Procedure, shortened: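 In ether-anaesthetized male Wistar rats (five per group) a dorsal subcutaneous pouch is formed with 2 mL air, then 0.5 mL turpentine oil is injected. Oral dosing at 20 mg/kg starts 1 h before turpentine and continues 7 days. On day 8 the exudate is drawn by syringe and its volume recorded; % inhibition = (Vcontrol − Vtreated)/Vcontrol × 100.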

Rattus norvegicus [6] = assay: Antiinflammatory activity in Wistar albino rat assessed as inhibition of formalin-induced paw edema at 20 mg/kg, po administered 1 hr prior to formalin challenge measured after 3 hrs relative to control; format: functional
Procedure, shortened: (§2)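 Male Wistar rats, 180–200 g, groups of five; single oral dose 1 h before 2% formalin (0.1 mL) into subplantar left hind paw under light ether anaesthesia. Paw volume read by water plethysmometer at baseline and 1, 2, 3, 4 h; % inhibition = control (Vt−Vo) minus treated (Vt−Vo), over control, ×100. Means ± SEM; ANOVA with Student–Newman–Keuls.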

Rattus norvegicus [7] = assay: Antiinflammatory activity in Wistar albino rat assessed as inhibition of formalin-induced paw edema at 20 mg/kg, po administered 1 hr prior to formalin challenge measured after 1 hr relative to control; format: functional; procedure, shortened: as §2
SH-SY5Y = assay: Neuroprotective activity in human SH-SY5Y cells; format: functional, cell-based
Procedure, shortened: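 SH-SY5Y cells seeded at 2 × 10^5/mL in DMEM-F12 with 5% FBS; after 24 h medium replaced by supernatant of THP-1 cells stimulated 24 h with LPS + IFN-γ, or by medium containing 250 µM H2O2, with compound added at transfer. Cell death measured by LDH assay 72 h later; five independent experiments; randomized block ANOVA.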

THP-1 [8] = assay: Antiinflammatory activity in human THP1 cells assessed as reduction in LPS and IFN-gamma-induced MCP level after 24 hrs; format: functional, cell-based
Procedure, shortened: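 THP-1 cells (5 × 10^5 cells/mL, DMEM-F12 with 5% FBS) pretreated 15 min with compound or DMSO vehicle, then stimulated with 0.5 µg/mL LPS plus 150 U/mL IFN-γ. After 24 h, MCP-1 in cell-free medium measured by ELISA. IC50 estimated from concentration–response; randomized block ANOVA.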

[9] = biological target: T1, Prostaglandin G/H synthase 2 (Homo sapiens) (UniProt P35354); assay: Inhibition of human COX2 at 100 uM
T1 sequence (whole entry): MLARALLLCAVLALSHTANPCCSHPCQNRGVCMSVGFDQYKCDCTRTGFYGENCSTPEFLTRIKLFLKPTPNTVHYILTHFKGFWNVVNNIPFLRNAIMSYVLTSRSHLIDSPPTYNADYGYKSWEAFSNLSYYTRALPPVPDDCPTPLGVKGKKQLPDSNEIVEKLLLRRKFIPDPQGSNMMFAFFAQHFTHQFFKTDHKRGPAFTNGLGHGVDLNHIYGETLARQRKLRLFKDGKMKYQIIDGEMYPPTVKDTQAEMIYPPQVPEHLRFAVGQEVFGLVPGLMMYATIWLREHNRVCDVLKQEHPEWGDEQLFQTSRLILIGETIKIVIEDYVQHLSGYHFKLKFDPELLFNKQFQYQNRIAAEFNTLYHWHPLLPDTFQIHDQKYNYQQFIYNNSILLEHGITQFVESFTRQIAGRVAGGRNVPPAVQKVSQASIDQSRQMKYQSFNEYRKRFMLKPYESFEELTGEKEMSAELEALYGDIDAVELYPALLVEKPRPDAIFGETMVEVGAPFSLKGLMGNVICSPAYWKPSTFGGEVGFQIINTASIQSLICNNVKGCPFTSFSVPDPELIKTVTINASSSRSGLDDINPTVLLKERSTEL
Procedure, shortened: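 Screening kit with ovine COX-1 and human recombinant COX-2, run per manufacturer's protocol; percent inhibition of prostaglandin production measured for each isoform.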

Rattus norvegicus [10] = assay: Antiinflammatory activity in Wistar albino rat sub-acute inflammatory model assessed as inhibition of formalin-induced paw edema at 20 mg/kg, po administered 1 hr prior to formalin challenge measured on day 8 relative to control; format: functional; procedure, shortened: as §1
[11] = Acute toxicity in Wistar albino rat after 24 hrs; format: organism-based; settings: in vivo, read-out: ALD50
Procedure, shortened: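 Male Wistar albino rats (180–200 g), fasted 24 h, groups of five; compound given orally in graded doses of 0.1–3.0 g/kg. Mortality recorded at each dose after 24 h to estimate approximate acute lethal dose (ALD50).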

Rattus norvegicus [12] = assay: Toxicity in Wistar albino rat assessed as ulcerogenic activity at 300 mg/kg, po qd for 3 days; format: organism-based; set-up: dose 300 mg/kg, route oral; settings: in vivo, 72 h
Procedure, shortened: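 Rats in groups of five, fasted 12 h with water ad libitum; oral dosing in two equal portions at 0 and 12 h for three days, 300 mg/kg per day; control given 1% gum acacia. Killed 6 h after last dose; stomach opened along greater curvature, saline-washed, inspected under 3× lens for hyperemia, hemorrhage, erosion or ulcer.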

| Structure (SMILES) | EC50 (THP-1 [1]) [µM] | ED50 (Rattus norvegicus [2]) [mg/kg] | IC50 (THP-1 [3]) [µM] | inhibition in vivo at 20 mg/kg (Rattus norvegicus [4]) [%] | inhibition in vivo at 20 mg/kg (Rattus norvegicus [5]) [%] | inhibition in vivo at 20 mg/kg (Rattus norvegicus [6]) [%] | inhibition in vivo at 20 mg/kg (Rattus norvegicus [7]) [%] | Activity (SH-SY5Y) | IC50 (THP-1 [8]; Homo sapiens, THP-1, 24 h, read-out: IC50) [µM] | inhibition [9] [%] | inhibition in vivo at 20 mg/kg (Rattus norvegicus [10]) [%] | LD50 at 24 h [11] [mg/kg] | Activity (Rattus norvegicus [12]) [%] | Activity (THP-1 [3]) | IC50 (THP-1 [8]) [µM] |
| --- | --- | --- | --- | --- | --- | --- | --- | --- | --- | --- | --- | --- | --- | --- | --- |
| CC(NC(=O)C(=O)Nc1c(C#N)cnn1-c1ccccc1)c1ccccc1 (configuration not stated) | 500 | 19.6 | 6 | 39 | 51 | 46 | 50 | inactive | 150 | 33.8 | 38 | > 300 | 10 |  |  |
| N#Cc1cnn(-c2ccccc2)c1NC(=O)C(=O)Nc1c(C#N)cnn1-c1ccccc1 | 100 | 17.5 | 10 | 43 | 48 | 50 | 44 | Active |  | 14 | 44 | > 300 | 0 | Dose-dependent effect | 250 |
